Assay results collected from several papers.
Protocols differ between the studies behind these lines.
Cell line: HepG2
Read-out: cell growth or viability

| SMILES | assay | conditions | inhibition [%] |
| --- | --- | --- | --- |
| O=C(CN1C(=O)/C(=C/c2ccc(Cl)cc2)SC1=S)Nc1ccccc1 | MTT | 10 µM | 21.2 |
| COc1ccc(/C=N/NC(=O)c2ccc(Nc3cc(C)nc4c(O)cccc34)cc2)cc1O | MTT | 20 µM | 34.6 |
| Cc1cc(=O)oc2ccc(-c3cc(-c4cccc(Cl)c4)nc(N)n3)c(O)c12 | MTT | 8 µg/mL, 72 h | 0 |
| O=C(CN1C(=O)/C(=C/c2ccc(C(F)(F)F)cc2)SC1=S)Nc1ccccc1 | MTT | 10 µM | 11.2 |
| Cc1cc(Nc2ccc(C(=O)N/N=C/c3cccc(Oc4ccccc4)c3)cc2)c2cccc(O)c2n1 | MTT | 20 µM | 51.7 |
| O=C(CN1C(=O)/C(=C/c2cccc(F)c2)SC1=S)Nc1ccccc1 | MTT | 10 µM | 7.27 |
| Cc1cc(=O)oc2ccc(-c3cc(-c4ccc(Br)cc4)nc(N)n3)c(O)c12 | MTT | 2 µg/mL, 72 h | 0 |
| Cc1cc(Nc2ccc(C(=O)N/N=C/C3CCCCC3)cc2)c2cccc(O)c2n1 | MTT | 20 µM | 45.4 |
| CCCCCCCCCCCCCCCCOP(=O)([O-])OCC[N+](C)(C)C | MTS | 20 µM, 24 h | 37.9 |
| CCOc1ccc(/C=C2\SC(=S)N(CC(=O)Nc3ccccc3)C2=O)cc1 | MTT | 10 µM | 34.3 |
| Cc1cc(Nc2ccc(C(=O)N/N=C/c3ccc[nH]3)cc2)c2cccc(O)c2n1 | MTT | 20 µM | 43.9 |
| Cc1cc(=O)oc2ccc(-c3cc(-c4cccs4)nc(N)n3)c(O)c12 | MTT | 32 µg/mL, 72 h | 14 |
| Cc1cc(Nc2ccc(C(=O)N/N=C/c3ccnc(Cl)c3)cc2)c2cccc(O)c2n1 | MTT | 20 µM | 42.4 |
| Cc1ccc(-c2cc(-c3ccc4oc(=O)cc(C)c4c3O)nc(N)n2)cc1 | MTT | 2 µg/mL, 72 h | 0 |
| O=C(CN1C(=O)/C(=C/c2cccs2)SC1=S)Nc1ccccc1 | MTT | 10 µM | 11.8 |
| CCOC(=O)c1c(C)ncn1CC(c1cn(C)c2ccc([N+](=O)[O-])cc12)c1cn(C)c2ccc([N+](=O)[O-])cc12 | MTS | 20 µM, 24 h | 10.2 |
| O=C(CN1C(=O)/C(=C/c2ccc(Cl)cc2Cl)SC1=S)Nc1ccccc1 | MTT | 10 µM | 8.03 |
| Cc1cccc(/C=N/NC(=O)c2ccc(Nc3cc(C)nc4c(O)cccc34)cc2)n1 | MTT | 20 µM | 45.4 |
